Test results published in ChEMBL document CHEMBL3120162, “Sesquiterpenes from Neurolaena lobata and their antiproliferative and anti-inflammatory activities” (J Nat Prod, 2014).
Calls of active or inactive are those of the source. No cut-off for these calls is given here.

Columns and labels:
[1] = tested on: HUVEC; experiment: Inhibition of LPS-induced IL-8 secretion in HUVEC expressing TERT at 30 uM treated for 15 mins prior to LPS challenge measured after 6 hrs by ELISA; assay type: functional, cell-based; settings: Homo sapiens
Outline: (§1)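 Immortalized HUVEC (hTERT) were grown in medium 199 with 20% FBS, glutamine and ECGS/heparin. Compounds were added in medium with 5% FBS (final 30 μM) 15 min before a stimulus: TNF-α 30 ng/mL or LPS 100 ng/mL final. Media were collected after 6 h and IL-8 protein was measured by ELISA with TMB substrate. Sextuplicates, BAY positive control, ANOVA.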

[2] = tested on: HUVEC; experiment: Inhibition of TNF-alpha-induced IL-8 secretion in HUVEC expressing TERT at 30 uM treated for 15 mins prior to LPS challenge measured after 6 hrs by ELISA; assay type: functional, cell-based; settings: Homo sapiens; outline: as §1
[3] = tested on: MCF7; experiment: Antiproliferative activity against human MCF7 cells assessed as inhibition of cell proliferation after 72 hrs by MTT assay; assay type: functional, cell-based; settings: MCF7, 72 h
Outline: (§2)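 Cells seeded at 5000/well and allowed to attach overnight, then given fresh medium with test agents (from 10 mM DMSO stocks; at most 0.3% DMSO in medium) for 72 h. 5 mg/mL MTT solution was added for 4 h, and formazan was dissolved in DMSO and read at 545 nm. Untreated cells served as negative control and cisplatin as reference. Two plates, ≥5 parallel wells each. IC50 from sigmoidal dose-response fits.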

[4] = tested on: A2780; experiment: Antiproliferative activity against human A2780 cells assessed as inhibition of cell proliferation after 72 hrs by MTT assay; assay type: functional, cell-based; settings: A2780, 72 h; outline: as §2
[5] = tested on: HeLa; experiment: Antiproliferative activity against human HeLa cells assessed as inhibition of cell proliferation after 72 hrs by MTT assay; assay type: functional, cell-based; outline: as §2
[6] = tested on: A-431; experiment: Antiproliferative activity against human A431 cells assessed as inhibition of cell proliferation after 72 hrs by MTT assay; assay type: functional, cell-based; settings: A-431, 72 h; outline: as §2
[7] = tested on: HUVEC; experiment: Inhibition of LPS-induced IL-8 secretion in HUVEC expressing TERT treated for 15 mins prior to LPS challenge measured after 6 hrs by ELISA; assay type: functional, Homo sapiens; outline: as §1
[8] = tested on: HUVEC; experiment: Inhibition of TNF-alpha-induced IL-8 secretion in HUVEC expressing TERT treated for 15 mins prior to LPS challenge measured after 6 hrs by ELISA; assay type: functional, Homo sapiens; outline: as §1

| Compound | IC50 [3] | IC50 [4] | IC50 [5] | IC50 [6] | inhibition [1] | inhibition [2] | inhibition (INH) [7] | inhibition (INH) [8] |
| --- | --- | --- | --- | --- | --- | --- | --- | --- |
| C=C1C(=O)O[C@@H]2[C@@H](O)[C@@H](C)C3=CC(=O)[C@](C)(O3)[C@H](O)[C@@H](OC(=O)CC(C)C)[C@@H]12 (relative stereo) | > 10 µM | > 10 µM | > 10 µM | > 10 µM | Active | inactive |  |  |
| Cc1ccc(S(=O)(=O)/C=C/C#N)cc1 |  |  |  |  |  |  | 12.7% | 23.7% |
| C=C1C(=O)O[C@@H]2[C@@H]1[C@H](OC(=O)CC(C)C)C[C@@]1(C)[C@H](O)C[C@H](OC(C)=O)C(=C)[C@H]21 (relative stereo) | > 10 µM | 7.2 µM | > 10 µM | 5.3 µM | Active | inactive |  |  |

More lines, main results first:

| IC50 [3] | IC50 [4] | IC50 [5] | IC50 [6] | Compound | inhibition [1] | inhibition [2] | inhibition (INH) [7] | inhibition (INH) [8] |
| --- | --- | --- | --- | --- | --- | --- | --- | --- |
| 7.2 µM | 4.7 µM | > 10 µM | 7.2 µM | C=C1C(=O)O[C@@H]2/C=C(\C)[C@H](O)C[C@H]3O[C@]3(C)C[C@@H](OC(=O)CC(C)C)[C@@H]12 (relative stereo) | Active | inactive |  |  |
| > 10 µM | 5.4 µM | > 10 µM | 6.8 µM | C=C1C(=O)O[C@@H]2C[C@@]3(C)O[C@H](O[C@H]3CC(=O)C(C)=O)[C@@H](OC(=O)CC(C)C)[C@@H]12 (relative stereo) | Active | inactive |  |  |
| > 10 µM | 9.8 µM | > 10 µM | > 10 µM | C=C1C(=O)O[C@@H]2C[C@]3(C)O[C@@H](O[C@@H]3CC(=O)C(C)=O)[C@@H](OC(=O)CC(C)C)[C@@H]12 (relative stereo) | Active | inactive |  |  |
